According to ChEMBL document CHEMBL4024799, “Synthesis and Biological Characterization of Aryl Uracil Inhibitors of Hepatitis C Virus NS5B Polymerase: Discovery of ABT-072, a trans-Stilbene Analog with Good Oral Bioavailability” (J Med Chem, 2018):
The source made the active and inactive calls. The rule behind the calls is not given here.

Columns and labels:
[1] = Inhibition of HCV genotype 3a NS5B RNA dependent RNA polymerase assessed as reduction in [3H]UTP incorporation in to RNA preincubated for 15 mins followed by [3H]UTP addition measured after 3 hrs by microbeta scintillation counting method; set-up: species or system Hepatitis C virus subtype 3a
Plasma [2] = assay: Drug uptake in human plasma administered as single dose; type: ADME, cell-free
[3] = tested on: Hepatitis C virus (isolate BK); assay: Inhibition of HCV genotype 1b BK NS5B RNA dependent RNA polymerase Y448H mutant assessed as reduction in [3H]UTP incorporation in to RNA preincubated for 15 mins followed by [3H]UTP addition measured after 3 hrs by microbeta scintillation counting method
How it was run: (§1)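 Standard NS5B polymerase inhibition assay using genotype 1a (H77) or 1b (BK) enzyme. RNA product formation was measured as ³H-UTP incorporated into RNA, read by scintillation counting. IC50 was calculated with a standard IC50 equation.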

[4] = Half life in dog at 30 mg/kg, po; type: ADME, organism-based, Canis lupus familiaris; settings: in vivo
[5] = Ratio of drug level in dog liver to plasma at 2.5 mg/kg, po after 24 hrs; type: ADME, organism-based, Canis lupus familiaris
[6] = Cmax in human at 320 mg administered as single dose; type: ADME; set-up: dose 320 mg; settings: in vivo
How it was run: (§2)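 Single oral doses of 80, 160 or 320 mg in healthy subjects; plasma concentration-time profiles reported as mean (+SD); Cmax and terminal phase half-life derived.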

Hepatitis C virus [7] = assay: Antiviral activity against HCV genotype 1a H77 infected in human HuH7 cells harboring HCV subgenomic bicistronic replicon after 3 days in presence of 40% human plasma by luciferase reporter gene assay; type: functional, cell-based, Hepacivirus hominis; settings: genotype 1a H77, Huh-7, 72 h
How it was run: (§3)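 Subgenomic genotype 1a (H77) or 1b (Con1) replicons carrying firefly luciferase, transfected into Huh-7 cells. Replication inhibition was read as luciferase level in cell lysate on a luminometer and reported as EC50. Runs were done without human plasma or with 40% human plasma added, to assess inhibitor–protein binding.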

[8] = Cmax in dog at 2.5 mg/kg, po; type: ADME, organism-based, Canis lupus familiaris; set-up: dose 2.5 mg/kg, route oral; settings: in vivo
Canis familiaris = assay: AUC in dog at 30 mg/kg, po; type: ADME, organism-based, Canis lupus familiaris; settings: in vivo
[9] = Ratio of drug level in Sprague-Dawley rat liver to plasma at 5 mg/kg, po after 24 hrs; type: ADME, organism-based
How it was run: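 Male/female not given; Sprague-Dawley rats, n = 3 per experiment, single 5 mg/kg oral dose given as a solution in DMSO:PEG400 (1:9, v/v). Drug concentrations measured in liver tissue and plasma at 12 h and 24 h post-dose; value reported as the liver-to-plasma concentration ratio.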

Hepatitis C virus [10] = assay: Antiviral activity against HCV genotype 1 infected in human assessed as sustained virologic response at 400 mg administered once daily in combination with ABT-450/r and ribavirin; type: functional, Hepacivirus hominis
How it was run: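 GT1-infected adults given 400 mg once daily together with ABT-450/ritonavir and ribavirin; sustained virologic response assessed 24 weeks after treatment.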

[11] = Oral bioavailability in Sprague-Dawley rat at 5 mg/kg; type: ADME, organism-based; settings: in vivo
How it was run: (§4)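 Sprague-Dawley rats, n = 3 per experiment; solution in DMSO:PEG400 (1:9, v/v) given IV or oral; 5 mg/kg for both routes, and 30 mg/kg oral; plasma t1/2, Vss, clearance, Cmax, AUC and F% determined.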

[12] = Volume of distribution at steady state in dog at 2.5 mg/kg, iv; type: ADME, organism-based, Canis lupus familiaris; settings: in vivo, read-out: Vdss
Plasma [13] = assay: Drug level in po dosed dog plasma up to 24 hrs; type: ADME, organism-based, Canis lupus familiaris; settings: in vivo
How it was run: (§5)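 Dogs given oral doses; liver tissue and plasma drug levels measured at 12 and 24 h; liver:plasma ratio calculated.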

[14] = AUC (infinity) in human at 320 mg administered as single dose; type: ADME; set-up: dose 320 mg, time infinity; settings: in vivo; how it was run: as §2
[15] = Oral bioavailability in dog at 2.5 mg/kg; type: ADME, organism-based, Canis lupus familiaris; settings: in vivo
[16] = Cmax in human infected with HCV genotype 1 at 160 mg administered once daily for 2 days; type: ADME; set-up: dose 160 mg; settings: in vivo
How it was run: (§6)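 HCV GT1-infected patients (N=4) given 160 mg once daily for 2 days; plasma Cmax, AUC and t1/2 determined.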

[17] = Oral bioavailability in Sprague-Dawley rat at 30 mg/kg; type: ADME, organism-based; settings: in vivo; how it was run: as §4
[18] = AUC (infinity) in human at 80 mg administered as single dose; type: ADME; set-up: dose 80 mg, time infinity; settings: in vivo; how it was run: as §2
[19] = AUC (infinity) in human at 160 mg administered as single dose; type: ADME; set-up: dose 160 mg, time infinity; settings: in vivo; how it was run: as §2
[20] = Cmax in human at 80 mg administered as single dose; type: ADME; set-up: dose 80 mg; settings: in vivo; how it was run: as §2
[21] = Tmax in human at 160 mg administered as single dose; type: ADME; settings: in vivo
[22] = Half life in Sprague-Dawley rat at 5 mg/kg, iv; type: ADME, organism-based; settings: in vivo; how it was run: as §4
[23] = tested on: Hepatitis C virus (isolate H77); assay: Inhibition of HCV genotype 1a H77 NS5B RNA dependent RNA polymerase M414T mutant assessed as reduction in [3H]UTP incorporation in to RNA preincubated for 15 mins followed by [3H]UTP addition measured after 3 hrs by microbeta scintillation counting method; how it was run: as §1
Rattus norvegicus = assay: AUC in Sprague-Dawley rat at 30 mg/kg, po; type: ADME, organism-based; settings: in vivo; how it was run: as §4
[24] = Cmax in human at 160 mg administered as single dose; type: ADME; set-up: dose 160 mg; settings: in vivo; how it was run: as §2
[25] = Half life in dog at 2.5 mg/kg, po; type: ADME, organism-based, Canis lupus familiaris; settings: in vivo
[26] = Terminal half life in human at 80 mg administered as single dose; type: ADME; settings: in vivo, read-out: beta t1/2 (converted); how it was run: as §2
[27] = Plasma clearance in Sprague-Dawley rat at 5 mg/kg, iv; type: ADME, organism-based; how it was run: as §4
[28] = Oral bioavailability in dog at 30 mg/kg; type: ADME, organism-based, Canis lupus familiaris; settings: in vivo
[29] = AUC in Sprague-Dawley rat at 5 mg/kg, po; type: ADME, organism-based; settings: in vivo; how it was run: as §4
[30] = Drug level in dog liver at 2.5 mg/kg, po after 24 hrs; type: ADME, organism-based, Canis lupus familiaris; settings: read-out: Drug uptake; how it was run: as §5
[31] = Cmax in dog at 30 mg/kg, po; type: ADME, organism-based, Canis lupus familiaris; set-up: dose 30 mg/kg, route oral; settings: in vivo
Hepatitis C virus [32] = assay: Antiviral activity against HCV genotype 1 infected in human assessed as decrease in viral RNA load at 160 mg administered once daily for 2 days; type: functional, Hepacivirus hominis
How it was run: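 HCV GT1-infected patients (N=4) given 160 mg once daily for 2 days; read-out was least squares mean maximum decrease from baseline in HCV RNA (log10 IU/mL).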

[33] = Tmax in human infected with HCV genotype 1 at 160 mg administered once daily for 2 days; type: ADME; settings: in vivo
[34] = Terminal half life in human at 320 mg administered as single dose; type: ADME; settings: in vivo, read-out: beta t1/2 (converted); how it was run: as §2
[35] = Half life in dog at 2.5 mg/kg, iv; type: ADME, organism-based, Canis lupus familiaris; settings: in vivo
[36] = Terminal half life in human at 160 mg administered as single dose; type: ADME; settings: in vivo, read-out: beta t1/2 (converted); how it was run: as §2
[37] = Half life in Sprague-Dawley rat at 5 mg/kg, po; type: ADME, organism-based; settings: in vivo; how it was run: as §4
[38] = AUC (0 to 24 hrs) in human infected with HCV genotype 1 at 160 mg administered once daily for 2 days; type: ADME; set-up: time < 24 hr, dose 160 mg; settings: in vivo; how it was run: as §6
[39] = tested on: Hepatitis C virus (isolate BK); assay: Inhibition of HCV genotype 1b BK NS5B RNA dependent RNA polymerase M414T mutant assessed as reduction in [3H]UTP incorporation in to RNA preincubated for 15 mins followed by [3H]UTP addition measured after 3 hrs by microbeta scintillation counting method; how it was run: as §1
Hepatitis C virus [40] = assay: Antiviral activity against HCV genotype 1b Con1 infected in human HuH7 cells harboring HCV subgenomic bicistronic replicon after 3 days by luciferase reporter gene assay; type: functional, cell-based, Hepacivirus hominis; settings: genotype 1b Con1, Huh-7, 72 h; how it was run: as §3

COc1c(/C=C/c2ccc(NS(C)(=O)=O)cc2)cc(-n2ccc(=O)[nH]c2=O)cc1C(C)(C)C [ABT-072]
IC50 [1]: 3000 nM
Drug uptake (Plasma [2]): Dose-dependent effect
inhibition [3]: inactive
half-life [4]: 9.6 h
Kp at 24 h [5]: 10
Cmax [6]: 486 ng/mL
EC50 (Hepatitis C virus [7]): 19 nM
Cmax [8]: 880 ng/mL
AUC (Canis familiaris): 124000 ng·h/mL
Kp at 24 h [9]: 46
Activity (Hepatitis C virus [10]): 91%
bioavailability [11]: 44%
Vd [12]: 1.5 L/kg
Drug uptake (Plasma [13]): Dose-dependent effect
AUC(0-inf) [14]: 7200 ng·h/mL
bioavailability [15]: 86%
Cmax [16]: 415 ng/mL
bioavailability [17]: 63%
AUC(0-inf) [18]: 2440 ng·h/mL
AUC(0-inf) [19]: 4640 ng·h/mL
Cmax [20]: 180 ng/mL
Tmax [21]: 6.8 h
half-life [22]: 2.9 h
inhibition [23]: inactive
AUC (Rattus norvegicus): 21600 ng·h/mL
Cmax [24]: 303 ng/mL
half-life [25]: 5.4 h
half-life [26]: 8.17 h
clearance [27]: 15 mL/min/kg
bioavailability [28]: 61%
AUC [29]: 2520 ng·h/mL
concentration at 24 h [30]: > 1000 ng/g
Cmax [31]: 7560 ng/mL
Activity (Hepatitis C virus [32]): 1.18 log10IU/ml
Tmax [33]: 3.6 h
half-life [34]: 7.01 h
half-life [35]: 5.5 h
half-life [36]: 7.63 h
half-life [37]: 3.1 h
AUC at 24 h [38]: 4180 ng·h/mL
inhibition [39]: inactive
EC50 (Hepatitis C virus [40]): 0.3 nM
